Test system: Fibroblast
Experiment: Multiplex assay against human fibroblast
Type: toxicity, cell-based
Procedure, shortened: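 Cells stained live at seeding with Hoechst33342, BioTracker Green Microtubule Cytoskeleton Dye, MitoTracker Red and Annexin V Alexa Fluor 680 were imaged on a CQ1 microscope at 37°C and 5% CO2 after compound addition. Their classification by CellPathfinder machine-learning gating ran from Hoechst high-intensity objects versus normal cells, to healthy, pyknosed or fragmented nuclei among normal cells, to mitotic or apoptotic among pyknosed cells. Tubulin, mitochondrial-mass and membrane-permeability phenotypes are per cents of healthy-nucleus cells.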

[1] = 12 h, 1 µM, compound concentration 1 uM, replicate 1
[2] = 12 h, 1 µM, compound concentration 1 uM, replicate 2
[3] = 12 h, 10 µM, compound concentration 10 uM, replicate 1
[4] = 12 h, 10 µM, compound concentration 10 uM, replicate 2
[5] = 24 h, 1 µM, compound concentration 1 uM, replicate 1
[6] = 24 h, 1 µM, compound concentration 1 uM, replicate 2
[7] = 24 h, 10 µM, compound concentration 10 uM, replicate 1
[8] = 24 h, 10 µM, compound concentration 10 uM, replicate 2
[9] = 48 h, 1 µM, compound concentration 1 uM, replicate 1
[10] = 48 h, 1 µM, compound concentration 1 uM, replicate 2
[11] = 48 h, 10 µM, compound concentration 10 uM, replicate 1
[12] = 48 h, 10 µM, compound concentration 10 uM, replicate 2

## O=C(O)Cc1ccccc1Nc1c(Cl)cccc1Cl [DICLOFENAC]
[1]
  Population Apoptotic (%): 43%
  Population Fragmented Nuclei (%): 14%
  Population Healthy Nuclei (%): 67%
  Population Hoechst High Intensity Objects (%): 0%
  Population Membrane Permeable-Phenotype (%): 1%
  Population Mitochondria Different-Phenotype (%): 6%
  Population Mitotic Cells (%): 56%
  Population Normal (%): 99%
  Population Pyknosed Nuclei (%): 17%
  Population Tubulin-Different-Phenotype (%): 25%
[2]
  Population Apoptotic (%): 33%
  Population Fragmented Nuclei (%): 25%
  Population Healthy Nuclei (%): 49%
  Population Hoechst High Intensity Objects (%): 2%
  Population Membrane Permeable-Phenotype (%): 7%
  Population Mitotic Cells (%): 66%
  Population Normal (%): 97%
  Population Pyknosed Nuclei (%): 25%
  Population Tubulin-Different-Phenotype (%): 49%
[3]
  Population Apoptotic (%): 32%
  Population Fragmented Nuclei (%): 14%
  Population Healthy Nuclei (%): 68%
  Population Hoechst High Intensity Objects (%): 0%
  Population Membrane Permeable-Phenotype (%): 0%
  Population Mitochondria Different-Phenotype (%): 5%
  Population Mitotic Cells (%): 68%
  Population Normal (%): 99%
  Population Pyknosed Nuclei (%): 17%
  Population Tubulin-Different-Phenotype (%): 24%
[4]
  Population Apoptotic (%): 38%
  Population Fragmented Nuclei (%): 36%
  Population Healthy Nuclei (%): 46%
  Population Hoechst High Intensity Objects (%): 6%
  Population Membrane Permeable-Phenotype (%): 16%
  Population Mitochondria Different-Phenotype (%): 8%
  Population Mitotic Cells (%): 61%
  Population Normal (%): 93%
  Population Tubulin-Different-Phenotype (%): 54%
[5]
  Population Apoptotic (%): 52%
  Population Fragmented Nuclei (%): 15%
  Population Healthy Nuclei (%): 66%
  Population Hoechst High Intensity Objects (%): 2%
  Population Membrane Permeable-Phenotype (%): 0%
  Population Mitochondria Different-Phenotype (%): 4%
  Population Mitotic Cells (%): 47%
  Population Normal (%): 97%
  Population Pyknosed Nuclei (%): 17%
  Population Tubulin-Different-Phenotype (%): 29%
[6]
  Population Apoptotic (%): 35%
  Population Fragmented Nuclei (%): 28%
  Population Healthy Nuclei (%): 49%
  Population Hoechst High Intensity Objects (%): 3%
  Population Membrane Permeable-Phenotype (%): 12%
  Population Mitochondria Different-Phenotype (%): 6%
  Population Mitotic Cells (%): 64%
  Population Normal (%): 96%
  Population Pyknosed Nuclei (%): 21%
  Population Tubulin-Different-Phenotype (%): 50%
[7]
  Population Apoptotic (%): 30%
  Population Fragmented Nuclei (%): 16%
  Population Healthy Nuclei (%): 68%
  Population Hoechst High Intensity Objects (%): 5%
  Population Membrane Permeable-Phenotype (%): 0%
  Population Mitochondria Different-Phenotype (%): 5%
  Population Mitotic Cells (%): 69%
  Population Normal (%): 94%
  Population Pyknosed Nuclei (%): 15%
  Population Tubulin-Different-Phenotype (%): 19%
[8]
  Population Apoptotic (%): 50%
  Population Fragmented Nuclei (%): 31%
  Population Healthy Nuclei (%): 50%
  Population Hoechst High Intensity Objects (%): 2%
  Population Membrane Permeable-Phenotype (%): 8%
  Population Mitochondria Different-Phenotype (%): 10%
  Population Mitotic Cells (%): 50%
  Population Normal (%): 97%
  Population Pyknosed Nuclei (%): 18%
  Population Tubulin-Different-Phenotype (%): 55%
[9]
  Population Apoptotic (%): 85%
  Population Fragmented Nuclei (%): 21%
  Population Healthy Nuclei (%): 61%
  Population Hoechst High Intensity Objects (%): 3%
  Population Membrane Permeable-Phenotype (%): 4%
  Population Mitochondria Different-Phenotype (%): 4%
  Population Mitotic Cells (%): 15%
  Population Normal (%): 96%
  Population Pyknosed Nuclei (%): 16%
  Population Tubulin-Different-Phenotype (%): 24%
[10]
  Population Apoptotic (%): 57%
  Population Fragmented Nuclei (%): 36%
  Population Healthy Nuclei (%): 53%
  Population Hoechst High Intensity Objects (%): 5%
  Population Mitotic Cells (%): 42%
  Population Normal (%): 94%
  Population Pyknosed Nuclei (%): 10%
  Population Tubulin-Different-Phenotype (%): 44%
[11]
  Population Apoptotic (%): 73%
  Population Fragmented Nuclei (%): 22%
  Population Healthy Nuclei (%): 65%
  Population Hoechst High Intensity Objects (%): 3%
  Population Membrane Permeable-Phenotype (%): 0%
  Population Mitochondria Different-Phenotype (%): 3%
  Population Mitotic Cells (%): 26%
  Population Normal (%): 96%
  Population Pyknosed Nuclei (%): 12%
  Population Tubulin-Different-Phenotype (%): 28%
[12]
  Population Apoptotic (%): 30%
  Population Fragmented Nuclei (%): 35%
  Population Healthy Nuclei (%): 50%
  Population Membrane Permeable-Phenotype (%): 4%
  Population Mitochondria Different-Phenotype (%): 6%
  Population Mitotic Cells (%): 69%
  Population Pyknosed Nuclei (%): 14%
  Population Tubulin-Different-Phenotype (%): 53%

## CNC[C@H](O)c1ccc(O)c(O)c1 [EPINEPHRINE]
[1]
  Population Apoptotic (%): 36%
  Population Fragmented Nuclei (%): 17%
  Population Healthy Nuclei (%): 66%
  Population Hoechst High Intensity Objects (%): 1%
  Population Membrane Permeable-Phenotype (%): 1%
  Population Mitochondria Different-Phenotype (%): 3%
  Population Mitotic Cells (%): 63%
  Population Normal (%): 98%
  Population Pyknosed Nuclei (%): 16%
  Population Tubulin-Different-Phenotype (%): 15%
[2]
  Population Apoptotic (%): 40%
  Population Fragmented Nuclei (%): 38%
  Population Healthy Nuclei (%): 44%
  Population Membrane Permeable-Phenotype (%): 13%
  Population Mitochondria Different-Phenotype (%): 7%
  Population Mitotic Cells (%): 60%
  Population Pyknosed Nuclei (%): 17%
  Population Tubulin-Different-Phenotype (%): 42%
[3]
  Population Apoptotic (%): 40%
  Population Fragmented Nuclei (%): 18%
  Population Healthy Nuclei (%): 61%
  Population Hoechst High Intensity Objects (%): 3%
  Population Membrane Permeable-Phenotype (%): 1%
  Population Mitochondria Different-Phenotype (%): 6%
  Population Mitotic Cells (%): 60%
  Population Normal (%): 96%
  Population Pyknosed Nuclei (%): 20%
  Population Tubulin-Different-Phenotype (%): 23%
[4]
  Population Apoptotic (%): 32%
  Population Fragmented Nuclei (%): 39%
  Population Healthy Nuclei (%): 37%
  Population Hoechst High Intensity Objects (%): 7%
  Population Membrane Permeable-Phenotype (%): 12%
  Population Mitochondria Different-Phenotype (%): 8%
  Population Mitotic Cells (%): 67%
  Population Normal (%): 92%
  Population Pyknosed Nuclei (%): 23%
  Population Tubulin-Different-Phenotype (%): 55%
[5]
  Population Apoptotic (%): 54%
  Population Fragmented Nuclei (%): 12%
  Population Healthy Nuclei (%): 70%
  Population Hoechst High Intensity Objects (%): 0%
  Population Membrane Permeable-Phenotype (%): 0%
  Population Mitochondria Different-Phenotype (%): 3%
  Population Mitotic Cells (%): 45%
  Population Normal (%): 99%
  Population Pyknosed Nuclei (%): 16%
  Population Tubulin-Different-Phenotype (%): 11%
[6]
  Population Apoptotic (%): 23%
  Population Fragmented Nuclei (%): 38%
  Population Healthy Nuclei (%): 47%
  Population Hoechst High Intensity Objects (%): 3%
  Population Membrane Permeable-Phenotype (%): 12%
  Population Mitochondria Different-Phenotype (%): 6%
  Population Mitotic Cells (%): 76%
  Population Normal (%): 96%
  Population Pyknosed Nuclei (%): 14%
  Population Tubulin-Different-Phenotype (%): 32%
[7]
  Population Apoptotic (%): 65%
  Population Fragmented Nuclei (%): 16%
  Population Healthy Nuclei (%): 60%
  Population Hoechst High Intensity Objects (%): 3%
  Population Membrane Permeable-Phenotype (%): 0%
  Population Mitochondria Different-Phenotype (%): 5%
  Population Mitotic Cells (%): 34%
  Population Normal (%): 96%
  Population Pyknosed Nuclei (%): 23%
  Population Tubulin-Different-Phenotype (%): 21%
[8]
  Population Apoptotic (%): 38%
  Population Fragmented Nuclei (%): 39%
  Population Healthy Nuclei (%): 44%
  Population Membrane Permeable-Phenotype (%): 12%
  Population Mitochondria Different-Phenotype (%): 4%
  Population Mitotic Cells (%): 61%
  Population Pyknosed Nuclei (%): 15%
  Population Tubulin-Different-Phenotype (%): 51%
[9]
  Population Apoptotic (%): 50%
  Population Fragmented Nuclei (%): 17%
  Population Healthy Nuclei (%): 67%
  Population Hoechst High Intensity Objects (%): 1%
  Population Membrane Permeable-Phenotype (%): 0%
  Population Mitochondria Different-Phenotype (%): 6%
  Population Mitotic Cells (%): 50%
  Population Normal (%): 98%
  Population Pyknosed Nuclei (%): 15%
  Population Tubulin-Different-Phenotype (%): 23%
[10]
  Population Apoptotic (%): 38%
  Population Fragmented Nuclei (%): 41%
  Population Healthy Nuclei (%): 48%
  Population Membrane Permeable-Phenotype (%): 6%
  Population Mitochondria Different-Phenotype (%): 5%
  Population Mitotic Cells (%): 61%
  Population Pyknosed Nuclei (%): 10%
  Population Tubulin-Different-Phenotype (%): 45%
[11]
  Population Apoptotic (%): 77%
  Population Fragmented Nuclei (%): 20%
  Population Healthy Nuclei (%): 65%
  Population Hoechst High Intensity Objects (%): 2%
  Population Membrane Permeable-Phenotype (%): 2%
  Population Mitochondria Different-Phenotype (%): 4%
  Population Mitotic Cells (%): 22%
  Population Normal (%): 97%
  Population Pyknosed Nuclei (%): 13%
  Population Tubulin-Different-Phenotype (%): 32%
[12]
  Population Apoptotic (%): 37%
  Population Fragmented Nuclei (%): 50%
  Population Healthy Nuclei (%): 44%
  Population Hoechst High Intensity Objects (%): 3%
  Population Membrane Permeable-Phenotype (%): 6%
  Population Mitochondria Different-Phenotype (%): 3%
  Population Mitotic Cells (%): 62%
  Population Normal (%): 96%
  Population Pyknosed Nuclei (%): 5%
  Population Tubulin-Different-Phenotype (%): 46%
